Laboratory results from ChEMBL document CHEMBL1146123, “Kinesin spindle protein (KSP) inhibitors. Part 2: the design, synthesis, and characterization of 2,4-diaryl-2,5-dihydropyrrole inhibitors of the mitotic kinesin KSP” (Bioorg Med Chem Lett, 2006).

Columns and labels:
[1] = target: T1, Kinesin-like protein KIF11 (Homo sapiens, UniProt P52732); assay: Inhibition of KSP
T1 sequence (P52732 whole entry): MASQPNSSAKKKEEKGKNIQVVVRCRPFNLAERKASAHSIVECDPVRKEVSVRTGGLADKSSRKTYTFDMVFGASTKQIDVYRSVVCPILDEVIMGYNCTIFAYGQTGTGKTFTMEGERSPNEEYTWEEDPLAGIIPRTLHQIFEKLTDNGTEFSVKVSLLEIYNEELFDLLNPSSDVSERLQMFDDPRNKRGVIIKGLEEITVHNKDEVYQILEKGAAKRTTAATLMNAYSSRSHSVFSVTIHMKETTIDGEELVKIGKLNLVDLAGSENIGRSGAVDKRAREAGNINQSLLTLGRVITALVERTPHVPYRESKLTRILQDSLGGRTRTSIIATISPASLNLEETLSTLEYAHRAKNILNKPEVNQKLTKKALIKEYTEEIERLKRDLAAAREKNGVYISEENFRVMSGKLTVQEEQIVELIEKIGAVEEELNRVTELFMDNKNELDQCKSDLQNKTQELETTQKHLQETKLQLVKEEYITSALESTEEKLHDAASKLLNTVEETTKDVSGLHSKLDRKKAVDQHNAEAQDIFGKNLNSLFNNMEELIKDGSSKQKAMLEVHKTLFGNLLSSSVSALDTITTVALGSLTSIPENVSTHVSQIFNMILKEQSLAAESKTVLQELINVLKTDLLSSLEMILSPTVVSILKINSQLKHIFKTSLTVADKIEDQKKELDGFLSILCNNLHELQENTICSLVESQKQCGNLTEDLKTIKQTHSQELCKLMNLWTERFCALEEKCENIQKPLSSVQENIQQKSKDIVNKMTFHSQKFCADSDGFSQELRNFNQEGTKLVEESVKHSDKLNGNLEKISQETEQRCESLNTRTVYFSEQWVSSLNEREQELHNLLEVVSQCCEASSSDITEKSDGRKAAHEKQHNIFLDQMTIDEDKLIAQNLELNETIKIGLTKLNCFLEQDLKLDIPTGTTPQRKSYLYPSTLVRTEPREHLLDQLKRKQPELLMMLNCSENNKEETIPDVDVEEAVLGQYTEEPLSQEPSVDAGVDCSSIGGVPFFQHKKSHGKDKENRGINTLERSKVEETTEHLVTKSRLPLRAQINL

A2780 = assay: Mitotic arrest in A2780 cells; assay type: functional, cell-based; conditions: Homo sapiens
Method in brief: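 Mitosis-specific nucleolin phosphorylation read-out. Total nucleolin is captured on streptavidin paramagnetic beads carrying biotinylated anti-nucleolin antibody 4E2, and detected by electrochemiluminescence of a Tris-bipyridyl label. Cells were treated for 16 h with a 7-point, half-log dilution series. EC50 is the average of at least two independent determinations.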

[2] = Aqueous solubility at pH 5; assay type: physicochemical; conditions: aqueous solution
[3] = Plasma clearance in rat at 1 mg/kg, iv; assay type: ADME, organism-based; set-up: dose 1 mg/kg, route intravenous
Method in brief: (§1)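 Single intravenous dose; rats at 1.0 mg/kg (n = 4), dogs at 0.4 mg/kg (n = 4), monkeys at 0.4 mg/kg (n = 3). Plasma clearance (mL/min/kg), steady-state volume of distribution (Vdss, L/kg) and half-life (h) taken from the plasma concentration profile.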

[4] = Volume distribution in rat at 1 mg/kg, iv; assay type: ADME, organism-based; set-up: dose 1 mg/kg, route intravenous; conditions: in vivo, read-out: Vdss; method in brief: as §1
[5] = Half life in rat at 1 mg/kg, iv; assay type: ADME, organism-based; set-up: dose 1 mg/kg, route intravenous; conditions: in vivo; method in brief: as §1
[6] = Plasma clearance in dog at 0.4 mg/kg, iv; assay type: ADME, organism-based, Canis lupus familiaris; set-up: dose 0.4 mg/kg, route intravenous; method in brief: as §1
[7] = Volume distribution in dog at 0.4 mg/kg, iv; assay type: ADME, organism-based, Canis lupus familiaris; set-up: dose 0.4 mg/kg, route intravenous; conditions: in vivo, read-out: Vdss; method in brief: as §1
[8] = Half life in dog at 0.4 mg/kg, iv; assay type: ADME, organism-based, Canis lupus familiaris; set-up: dose 0.4 mg/kg, route intravenous; conditions: in vivo; method in brief: as §1
[9] = Plasma clearance in monkey at 0.4 mg/kg, iv; assay type: ADME, organism-based, Macaca mulatta; set-up: dose 0.4 mg/kg, route intravenous; conditions: rhesus monkey; method in brief: as §1
[10] = Volume distribution in monkey at 0.4 mg/kg, iv; assay type: ADME, organism-based, Macaca mulatta; set-up: dose 0.4 mg/kg, route intravenous; conditions: rhesus monkey, in vivo, read-out: Vdss; method in brief: as §1
[11] = Half life in monkey at 0.4 mg/kg, iv; assay type: ADME, organism-based, Macaca mulatta; set-up: dose 0.4 mg/kg, route intravenous; conditions: rhesus monkey, in vivo; method in brief: as §1
[12] = target: Voltage-gated inwardly rectifying potassium channel KCNH2 (Homo sapiens, UniProt Q12809); assay: Inhibitory activity against human hERG receptor expressed in HEK cells
Chain of Voltage-gated inwardly rectifying potassium channel KCNH2 (Q12809 whole entry): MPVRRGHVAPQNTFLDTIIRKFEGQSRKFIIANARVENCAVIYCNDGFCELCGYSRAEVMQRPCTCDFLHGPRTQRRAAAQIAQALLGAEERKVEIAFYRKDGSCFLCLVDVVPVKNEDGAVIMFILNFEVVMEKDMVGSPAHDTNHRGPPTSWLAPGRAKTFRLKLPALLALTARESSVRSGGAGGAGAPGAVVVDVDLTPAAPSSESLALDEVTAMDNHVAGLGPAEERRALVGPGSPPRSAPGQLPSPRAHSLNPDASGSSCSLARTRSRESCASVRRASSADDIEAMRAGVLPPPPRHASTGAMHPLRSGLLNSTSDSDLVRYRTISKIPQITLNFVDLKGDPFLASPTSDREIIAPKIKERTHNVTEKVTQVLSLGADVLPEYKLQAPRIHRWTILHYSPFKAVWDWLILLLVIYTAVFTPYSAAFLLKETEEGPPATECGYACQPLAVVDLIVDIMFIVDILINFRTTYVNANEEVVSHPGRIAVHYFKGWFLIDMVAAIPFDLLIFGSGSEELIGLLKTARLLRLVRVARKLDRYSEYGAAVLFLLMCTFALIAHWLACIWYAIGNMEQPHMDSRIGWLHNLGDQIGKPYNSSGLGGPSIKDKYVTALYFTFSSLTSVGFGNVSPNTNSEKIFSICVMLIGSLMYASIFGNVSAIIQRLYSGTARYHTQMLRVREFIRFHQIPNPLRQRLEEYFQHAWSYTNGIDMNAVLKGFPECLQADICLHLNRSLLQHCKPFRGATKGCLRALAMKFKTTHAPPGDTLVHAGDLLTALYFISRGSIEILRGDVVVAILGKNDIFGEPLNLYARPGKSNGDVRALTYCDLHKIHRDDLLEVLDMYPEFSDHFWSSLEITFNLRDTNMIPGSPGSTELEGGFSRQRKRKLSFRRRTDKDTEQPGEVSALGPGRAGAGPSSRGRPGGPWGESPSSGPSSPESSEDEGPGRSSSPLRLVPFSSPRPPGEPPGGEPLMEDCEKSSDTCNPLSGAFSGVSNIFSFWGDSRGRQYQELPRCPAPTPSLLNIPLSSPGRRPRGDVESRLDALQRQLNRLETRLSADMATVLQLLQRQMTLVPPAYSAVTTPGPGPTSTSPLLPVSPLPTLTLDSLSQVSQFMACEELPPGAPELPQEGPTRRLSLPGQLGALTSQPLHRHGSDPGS

Compound	IC50 [1] [nM]	EC50 (A2780) [nM]	also measured
CC(C)(C)[C@H](NC(=O)OCCO)C(=O)N1CC(c2cc(F)ccc2F)=C[C@H]1c1ccccc1	7.4	13	–
CC(C)(CN)C(=O)N1CC(c2cc(F)ccc2F)=C[C@H]1c1ccccc1	5.2	11	–
CC(C)[C@@H](N)C(=O)N1CC(c2cc(F)ccc2F)=C[C@H]1c1ccccc1	3100	–	–
CC(C)(C)[C@H](N)C(=O)N1CC(c2cc(F)ccc2F)=C[C@H]1c1ccccc1	2.7	7.1	–
N[C@H](C(=O)N1CC(c2cc(F)ccc2F)=C[C@H]1c1ccccc1)C1CC1	–	8.6	solubility [2]: > 10000 µg/mL; clearance [3]: 40 mL/min/kg; Vd [4]: 4.4 L/kg; half-life [5]: 84 min; clearance [6]: 23 mL/min/kg; Vd [7]: 3.8 L/kg; half-life [8]: 138 min; clearance [9]: 21 mL/min/kg; Vd [10]: 7.4 L/kg; half-life [11]: 270 min
CN(C(=O)N1CC(c2cc(F)ccc2F)=C[C@H]1c1ccccc1)C1CCNCC1	–	6.8	solubility [2]: > 10000 µg/mL
CC(=O)N1CCC(N(C)C(=O)N2CC(c3cc(F)ccc3F)=C[C@H]2c2ccccc2)CC1	50	69	–
CC(C)[C@H](N)C(=O)N1CC(c2cc(F)ccc2F)=C[C@H]1c1ccccc1	3.6	12	–
O=C([C@@H](O)C1CC1)N1CC(c2cc(F)ccc2F)=C[C@H]1c1ccccc1	11	20	IC50 [12]: 11 µM
CN(CCCN)C(=O)N1CC(c2cc(F)ccc2F)=C[C@H]1c1ccccc1	16	44	–
CN(C)C(=O)N1CC(c2cc(F)ccc2F)=C[C@@H]1c1ccccc1	> 50000	–	–
CC(=O)N1CC(c2cc(F)ccc2F)=CC1c1ccccc1 (racemic)	4000	–	–
CC(C)(C)C(=O)N1N=C(c2cc(F)ccc2F)CC1c1ccccc1 (racemic)	113	–	–
CC(C)(C)C(=O)N1CC(c2cc(F)ccc2F)=CC1c1ccccc1 (racemic)	85	–	–
